Screening results from PubChem.
The list is not random: actives were taken first. Their share in the collection is about 3.5%.
ERAP1 inh: inhibitors of human ERAP1 aminopeptidase | AID 652197 | recombinant ERAP1, Leu-AMC fluorescence, 60 min | inhibition, % at 10.7 µM | hit rate 0.15% among 340,000;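 active = mean replicate inhibition of at least 30%, or all replicates individually reaching that 30% level; inactive = mean below 30% and not every replicate reaching it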;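 note: 0% = neutral control wells and 100% = L-leucinethiol positive control wells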
rRNA inh HTS: inhibits bacterial ribosomal RNA function over humanized ribosomes. E. coli WT GFP vs humanized-ribosome RFP mutants, fluorescence, 24 h; active compounds read low; DMSO median 0, no signal -100. hit rate 1.6% among 350,000. GFP signal change (wild-type ribosome), % (no concentration beside the values);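 active = significant combined selectivity score with lowered wild-type GFP, culture density cut under 30%, mutant RFP and density less affected; inactive = any of these conditions unmet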
PGC1a acetyl inh: lowers PGC1a acetylation signal in U2OS cells. inhibition, % at 15.6 µM. hit rate 0.17% among 350,000. AlphaScreen anti-acetyl-lysine; with virally co-expressed GCN5 acetyltransferase;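 active = every replicate shows inhibition of at least 40%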;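 note: 0% = neutral control wells and 100% = positive control wells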
Cneo AK release: Cryptococcus neoformans lysis via adenylate kinase release | C. neoformans lysis, adenylate kinase release luminescence, 4 h; normalised: neutral wells 0, clomiphene wells 100 | lysis activity, % at 15 µM | hit rate 0.2% among 360,000;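 active = mean lysis activity across replicates of at least 80%, whatever share of replicates individually reach that level; inactive = mean lysis activity below 80%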
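Material – log-phase Cryptococcus neoformans yeast cells · Input – 5 × 10^6 yeast cells/mL · Medium – fresh YPD growth medium · Doses – single compound concentration per well · Timing – static 4 h at 37 °C with compound, 1 h detection · Detection – adenylate kinase release luminescence · Read-out – signal increase indicating cell lysis · Control set – Clomiphene as positive lysis control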
FGF22 binding: shifts melting point of recombinant human FGF22. activity (Tm shift, normalised), % at 9.99 µM. AID 651658. recombinant FGF22 thermal shift, SYPRO orange fluorescence; percent of sucrose octasulfate shift, DMSO zero. hit rate 1.5% among 340,000. Q9HCT0;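 active = mean Tm shift, scaled 0 neutral to 100 positive control, at about 1.3% or above, every replicate too, limit read from the data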
HIV Env fusion: inhibitors of HIV Env-mediated cell fusion. HeLa-JRFL Env/CEM21 cell fusion, luciferase. inhibition, % at 12.3 µM. hit rate 1.1% among 360,000;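 active = mean replicate inhibition score of at least 50 and every replicate individually at or above 50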;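 note: 0% = plate neutral controls and 100% = maraviroc near 300 nM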
The depositor's hits bear a star; i = inactive; x = no result shown; [ ] = dose if it differs, or a comment.

SMILES	ERAP1 inh	rRNA inh HTS	PGC1a acetyl inh	Cneo AK release	FGF22 binding	HIV Env fusion
CC(C)(C)OC(=O)NCCCC[C@H](NC(=O)c1nc[nH]c1C(=O)NCc1ccccc1)C(=O)OC(C)(C)C	-2	5	x	0	0	-21
CN(c1ccccc1C(=O)Nc1ccc(F)c(F)c1)S(C)(=O)=O	-1	8	3	0	0	3
Cc1cc2c(c(=O)o1)C1(C(=O)N(CC(=O)O)c3ccccc31)C(C#N)=C(N)O2 (stereo unspecified)	x	x	4	0	x	7
COc1ccc(C(=O)Nc2ccccc2NC(=O)c2ccc(OC)cc2)cc1	x	x	x	1	0	-17
COc1ccc(CN2CCN(CC=C(C)C)C(CCO)C2)cc1Cn1cccn1 (stereo unspecified)	-2	19	x	x	44*	14
Cc1ccc(S(=O)(=O)CC(=O)c2cc(C)c(O)c(C)c2)cc1	-3	-24*	7	1	1	-15
C/C=C/c1ccc(OCCCCN2C(=O)NC(C)(C)C2=O)c(OC)c1	x	x	8	0	x	x
COCC#Cc1ccc2c(c1)O[C@@H](CN(C)C(=O)NC(C)C)[C@@H](C)CN([C@@H](C)CO)S2(=O)=O	2	2	8	2	0	-32[16.7 µM]
Cc1cccc2sc(N(CCCN(C)C)C(=O)c3ccc4ncsc4c3)nc12	76*	0	x	1	0	-22
C[C@@H]1CCCCO[C@H](CN(C)C(=O)c2ccncc2)[C@H](C)CN([C@H](C)CO)C(=O)c2cc(NC(=O)CCC(F)(F)F)ccc2O1	x	1	0	82*	0	7[16.7 µM]
O=C(CN1CCCCCC1)Nc1ccccc1Oc1ccccc1	0	-41*	1	1	0	23
O=C(Nc1nnc(C2=COCCO2)o1)c1ccc(Cc2ccccc2)cc1	-1	-46*	4	x	0	-2
O=C(c1cc(F)c(F)c(F)c1F)N1CCN(C(=O)C2CCCO2)CC1 (stereo unspecified)	2	5	x	x	44*	10
O=C1/C(=C/c2ccc(Cl)cc2)SC(=S)N1CCC(=O)N1CCCCC1CCO (stereo unspecified)	8	7	-4	-5	0	6
COc1ccccc1C(=O)Nc1ccc2c(c1)OC[C@H](C)N(C(C)=O)C[C@H](C)[C@H](OC)CN(C)C2=O	x	-3	-1	101*	0	60*[16.7 µM]
C/C=C/c1ccc2c(c1)O[C@H](CN(C)S(=O)(=O)c1ccccc1)[C@H](C)CN([C@@H](C)CO)S2(=O)=O	-2	-10	3	90*	0	25[16.7 µM]
C[C@H](CO)N1C[C@H](C)[C@H](CN(C)CC2CCCCC2)OCc2cnnn2CCCC1=O	-3	2	-4	8	0	9[16.7 µM]
CC1=C(C(=O)OCc2ccccc2)C(c2ccc(-c3ccccc3)cc2)NC(=O)N1CCCCCC(=O)O (stereo unspecified)	2	-34*	-11	-2	0	4
CCCC#Cc1ccc2c(c1)O[C@H](CN(C)S(=O)(=O)c1cccc(F)c1)[C@H](C)CN([C@H](C)CO)S2(=O)=O	0	3	-7	4	-1	43[16.7 µM]
O=C(NCc1ccccc1)C1CCCN1S(=O)(=O)c1cccc2cccnc12 (stereo unspecified)	x	-1	8	-1	0	36
CCc1cccc(NS(=O)(=O)c2csc(C(N)=O)c2)c1	0	0	2	0	0	12
C[C@@H]1CN([C@H](C)CO)C(=O)c2c(c3ccccc3n2C)-c2ccccc2CO[C@H]1CN(C)S(=O)(=O)c1ccc(Cl)cc1	-1	0	-5	107*	0	x
CCN1CCN(CCOCCOc2ccccc2)CC1	2	7	-10	3	0	-37
O=C1CN(C(=O)COC(=O)c2cccc(Br)c2)c2ccccc2N1	0	3	11	-1	1	-12
COC(=O)COc1ccc2c(c1)O/C(=C\c1cccc([N+](=O)[O-])c1)C2=O	-1	3	-4	2	0	-6
SMILES	ERAP1 inh	rRNA inh HTS	PGC1a acetyl inh	Cneo AK release	FGF22 binding	HIV Env fusion
CO[C@@H](CN(C)Cc1cc(F)ccc1F)[C@@H](C)CN([C@H](C)CO)S(=O)(=O)c1ccc(F)cc1	-6	x	-42	102*	0	17[16.7 µM]
COc1ccc(NC(=O)Nc2ccc3c(c2)C(=O)N([C@@H](C)CO)C[C@@H](C)[C@H](CN(C)C(=O)CCC(F)(F)F)OCCCC[C@H](C)O3)cc1	x	-2	2	-2	0	8[16.7 µM]
Cc1noc(C)c1NC(=O)Nc1ccc2c(c1)C(=O)N(C)[C@@H]1CC[C@H](CC(=O)N[C@H]3CCN(Cc4ccccc4)C3)O[C@@H]1CO2	-5	6	6	100*	0	9[16.7 µM]
CC(C)c1ccc(NC(=O)COC(=O)COc2ccccc2)cc1	-1	x	x	x	43*	12
COc1ccc(C(C(=O)NC2CCCCC2)N(C(=O)CCl)c2ccc(OC)cc2)cc1 (stereo unspecified)	x	x	10	-2	x	x
Cc1cnc2ncc3sccc3c2c1	6	-1	5	x	0	21
